High-throughput results as filed in PubChem.
Fibroblast inh – blocks proliferation of human lung fibroblasts; LL 47 human lung fibroblast viability, ATP luminescence; stronger effect = lower value; viability, % at 10 µM; 85,000 tested, 1.1% active; AID 719;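 active means viability at or below 50% in the single dose screen; inactive means viability above 50%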;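 further: compound exposure lasted 72 h before the ATP readout; 100% = median luminescence of untreated cell-only wells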
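test system = LL 47 human lung fibroblasts | amount = 1,150 fibroblasts seeded per well | medium = 15% FBS in IMEM | times = overnight cell rest, 72 h compound treatment at 37 °C | measured by = CellTiter-Glo luminescence measuring cellular ATP | read-out = viability percentage against median untreated-cell control | benchmarks = cell-only wells, no compound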
PTEN del growth – growth suppressors of cells with PTEN tumor suppressor deletion; 140,000 tested, 1.2% active; HCT116 PTEN-null viability, CellTiter-Glo, 60 h; stronger effect = lower value; AID 827; viability, % at 10 µM;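 active means viability at or below a set limit, 4 SD under the median of all tested compounds, cut at about 3.7% in these data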;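 further: PTEN knockout HCT116 line with beta catenin targeted HCT116 as companion control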
HCT116 bCat-KO – beta-catenin-lacking colon tumor cell growth suppression; viability, % at 10 µM; HCT116 beta-catenin knockout viability, CellTiter-Glo, 60 h; stronger effect = lower value; 140,000 tested, 1.5% active;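 active means viability at or under a set limit, the compound median less 4 SD, cut at about 6% in these data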;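 further: 0% = Hyamine 1622 control at 20 µM and 100% = untreated cell control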
HUVEC inhibit – inhibitors of human endothelial cell proliferation. HUVEC proliferation, CellTiter-Glo luminescence, 72 h; stronger effect = lower value. viability, % at 10 µM (by protocol). 86,000 tested, 1.1% active;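 active means viability at or below 30%; inactive means viability above 30%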;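 further: 100% = median luminescence of DMSO-only cell control wells on each plate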
H69AR growth 86K – growth inhibitors of human H69AR lung tumor cells; AID 598; viability, % at 10 µM; H69AR lung tumor viability, ATP luminescence, 72 h; stronger effect = lower value; 85,000 tested, 6% active;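 active means viability at or below 40%; inactive means viability above 40%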;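 further: multidrug resistant small cell line overexpressing MRP-1 efflux transporter; 100% = mean luminescence of untreated control wells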
Starred values were filed as active, the others as inactive; / = no result shown. The sample as a whole holds a higher share of hits than the screen did.

SMILES	Fibroblast inh	PTEN del growth	HCT116 bCat-KO	HUVEC inhibit	H69AR growth 86K
O=C(O)c1cn(-c2ccccc2)nc1-c1ccncc1	108.6	96.7	87.5	91.7	104.1
Cc1ccc(C(=O)Nc2cnc3sc(C)nn3c2=O)cc1	96.7	94.3	86.4	96.2	99.7
COc1ccc(-n2ncc3c(N4CCN(c5cccc(C)c5C)CC4)ncnc32)cc1	23.8*	/	/	18.3*	7.1*
Cc1cc(NC(=O)CSc2nc(C(C)C)nc3sc4c(c23)CCCC4)no1	18.1*	70.6	66.1	60.4	5.6*
Cc1nc2c(c(C)c1C#N)C(=O)c1ccccc1-2	/	90.6	86.3	/	/
Cc1ccc(-n2nnc3c(SCC(=O)NCC4CCCO4)ncnc32)cc1 (configuration not stated)	96.6	62.4	62.1	86.3	86.2
COc1ccccc1C(O)(C(=O)NN(C)c1ccccc1)c1ccccc1OC	/	80.7	89.6	/	/
CCOC(=O)C1=C(C)N=c2s/c(=C\c3ccc(OC(C)=O)c(OCC)c3)c(=O)n2C1/C=C/c1ccccc1 (configuration not stated)	/	29.1	44.1	/	/
CC1(C)CC(=O)CC(C2(O)C(=O)N(Cc3ccccc3)c3ccccc32)O1 (configuration not stated)	102.6	9.9	11.1	94.5	28.5*
CNc1sc(C(=O)c2ccc(F)cc2)c(N)c1-c1nc2ccccc2s1	57.2	76.9	75.5	25.3*	5.7*
O=C(O)c1cc(-c2ccc3c(c2)OCO3)nc2ccccc12	93.5	101.9	88.4	94.1	93.9
Cc1nn(Cc2c(F)cccc2Cl)c(C)c1NC(=O)C1CC1	/	97.2	94.2	/	/
COc1ccc2c(c1)O[C@H](c1ccc3c(c1)OCO3)[C@@H](OC(=O)N[C@H](C)C1CCCCC1)C2=O	/	1.2*	11.1	/	/
CCOC(=O)C1=C(C)NC(SCC(=O)Nc2nc(C)cs2)=C(C#N)C1c1cccs1 (configuration not stated)	98.0	19.2	41.1	46.5	37.1*
Cc1cc(C)nc(/N=c2/ssnc2Cl)c1	105.4	12.0	40.5	113.3	19.5*
CC(C)OP(=O)(OC(C)C)C(NC(=O)c1ccc(Br)cc1)c1ccccc1 (configuration not stated)	94.4	51.5	68.3	77.7	28.3*
O=C(NNC(=S)Nc1ccc(Cl)cc1Cl)c1ccc(N2CCOCC2)c([N+](=O)[O-])c1	/	94.6	92.9	/	/
COc1ccc2cc(C)c3nnc(SCC(=O)Nc4nc(-c5ccc(F)cc5)cs4)n3c2c1	/	2.0*	2.7*	/	/
CCn1c(=O)cc(SCC(=O)Nc2ccc(Cl)cc2)c2ccccc21	87.3	82.1	87.4	81.9	16.5*
CC(C)(C)c1csc(NC(=O)c2ccc(Cl)s2)n1	62.6	78.5	58.3	59.2	81.7
CN(CC(=O)Nc1nc2ccccc2s1)S(=O)(=O)c1ccc(Cl)cc1	88.4	94.4	89.4	67.3	36.2*
O=C1CC(N(CCc2ccccc2)C(=S)Nc2ccccc2)C(=O)N1c1ccc(Br)cc1 (configuration not stated)	/	2.8*	1.9*	/	/
CC(C)NC(=S)N/N=C/c1ccc2c(c1)OCCO2	/	92.3	103.5	/	/
CN(C)CCN(C(=O)/C=C/c1cccs1)c1nc2c(F)cc(F)cc2s1	/	2.0*	1.6*	/	/
C=CCn1c(SCC(=O)Nc2sccc2C(N)=O)nc2ccc(Cl)cc2c1=O	84.4	32.4	50.6	57.2	16.5*
SMILES	Fibroblast inh	PTEN del growth	HCT116 bCat-KO	HUVEC inhibit	H69AR growth 86K
S=C(Nc1ccc(Cl)c(Cl)c1)NC1CCCCC1	/	4.8	7.9	/	/
N#Cc1ccccc1/C=N/Nc1nc(-c2ccccc2)c2cc(Br)ccc2n1	/	5.6	2.1*	/	/
O=CN1CCN(C(=O)c2ccc([N+](=O)[O-])cc2)CC1	/	100.2	94.9	/	/
CC1(C)Cc2c(sc3c2c(=N)n(Cc2ccco2)c(=O)n3CC(=O)Nc2ccc(Cl)cc2)CO1	21.8*	/	/	77.9	88.4
CCCCCn1c(SCC#N)nc2cc(C(=O)NC3CCCCC3)ccc2c1=O	47.7*	/	/	67.1	53.4
O=C(NNS(=O)(=O)c1ccc(F)c(Cl)c1)c1cccc(S(=O)(=O)N2CCOCC2)c1	/	95.7	89.1	/	/
O=C1CCc2cc(S(=O)(=O)N3CCC(C(=O)NC4CCCCCCC4)CC3)ccc2N1	94.2	98.0	88.6	87.7	89.2
CC(NC(=O)c1cc(-c2ccc3c(c2)OCO3)nc2ccccc12)C(C)(C)C (configuration not stated)	72.4	48.6	38.3	76.7	16.3*
O=C(COC(=O)/C=C/c1ccco1)Nc1cccc([N+](=O)[O-])c1	/	91.7	96.9	/	/
CCOc1cccc(SCc2noc(C(=O)NCC3CCCO3)c2C(=O)O)c1 (configuration not stated)	/	91.7	89.9	/	/
